Results: ChEMBL document CHEMBL3112572, “Substituted 4-phenyl-2-aminoimidazoles and 4-phenyl-4,5-dihydro-2-aminoimidazoles as voltage-gated sodium channel modulators” (Eur J Med Chem, 2014)

Tests used:
[1] = biological target: T1, Sodium channel protein type 3 subunit alpha (Homo sapiens, UniProt Q9NY46); assay: Modulation of human Nav1.3 in closed state assessed as inhibition of inward current after 4 mins by whole-cell electrophysiology
Outline: (§1)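 Automated whole-cell patch clamp (QPatch HT) on trypsin-EDTA-dissociated cells held in serum-free medium. Closed-state test pulse depolarizes from -100 mV. 0.1% DMSO vehicle for 4 min is followed by four cumulative bolus concentrations (0.3–10 µM, 0.1% DMSO final), each incubated 4 min. Peak inward current from the last three sweeps is compared with vehicle, and IC50 comes from a 4-parameter logistic fit constrained 0–100%, n≥3.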

[2] = biological target: T2, Sodium channel protein type 9 subunit alpha (Homo sapiens, UniProt Q15858); assay: Modulation of human Nav1.7 in open-inactivated state assessed as inhibition of inward current after 4 mins by whole-cell electrophysiology
T2 sequence (Q15858 whole entry): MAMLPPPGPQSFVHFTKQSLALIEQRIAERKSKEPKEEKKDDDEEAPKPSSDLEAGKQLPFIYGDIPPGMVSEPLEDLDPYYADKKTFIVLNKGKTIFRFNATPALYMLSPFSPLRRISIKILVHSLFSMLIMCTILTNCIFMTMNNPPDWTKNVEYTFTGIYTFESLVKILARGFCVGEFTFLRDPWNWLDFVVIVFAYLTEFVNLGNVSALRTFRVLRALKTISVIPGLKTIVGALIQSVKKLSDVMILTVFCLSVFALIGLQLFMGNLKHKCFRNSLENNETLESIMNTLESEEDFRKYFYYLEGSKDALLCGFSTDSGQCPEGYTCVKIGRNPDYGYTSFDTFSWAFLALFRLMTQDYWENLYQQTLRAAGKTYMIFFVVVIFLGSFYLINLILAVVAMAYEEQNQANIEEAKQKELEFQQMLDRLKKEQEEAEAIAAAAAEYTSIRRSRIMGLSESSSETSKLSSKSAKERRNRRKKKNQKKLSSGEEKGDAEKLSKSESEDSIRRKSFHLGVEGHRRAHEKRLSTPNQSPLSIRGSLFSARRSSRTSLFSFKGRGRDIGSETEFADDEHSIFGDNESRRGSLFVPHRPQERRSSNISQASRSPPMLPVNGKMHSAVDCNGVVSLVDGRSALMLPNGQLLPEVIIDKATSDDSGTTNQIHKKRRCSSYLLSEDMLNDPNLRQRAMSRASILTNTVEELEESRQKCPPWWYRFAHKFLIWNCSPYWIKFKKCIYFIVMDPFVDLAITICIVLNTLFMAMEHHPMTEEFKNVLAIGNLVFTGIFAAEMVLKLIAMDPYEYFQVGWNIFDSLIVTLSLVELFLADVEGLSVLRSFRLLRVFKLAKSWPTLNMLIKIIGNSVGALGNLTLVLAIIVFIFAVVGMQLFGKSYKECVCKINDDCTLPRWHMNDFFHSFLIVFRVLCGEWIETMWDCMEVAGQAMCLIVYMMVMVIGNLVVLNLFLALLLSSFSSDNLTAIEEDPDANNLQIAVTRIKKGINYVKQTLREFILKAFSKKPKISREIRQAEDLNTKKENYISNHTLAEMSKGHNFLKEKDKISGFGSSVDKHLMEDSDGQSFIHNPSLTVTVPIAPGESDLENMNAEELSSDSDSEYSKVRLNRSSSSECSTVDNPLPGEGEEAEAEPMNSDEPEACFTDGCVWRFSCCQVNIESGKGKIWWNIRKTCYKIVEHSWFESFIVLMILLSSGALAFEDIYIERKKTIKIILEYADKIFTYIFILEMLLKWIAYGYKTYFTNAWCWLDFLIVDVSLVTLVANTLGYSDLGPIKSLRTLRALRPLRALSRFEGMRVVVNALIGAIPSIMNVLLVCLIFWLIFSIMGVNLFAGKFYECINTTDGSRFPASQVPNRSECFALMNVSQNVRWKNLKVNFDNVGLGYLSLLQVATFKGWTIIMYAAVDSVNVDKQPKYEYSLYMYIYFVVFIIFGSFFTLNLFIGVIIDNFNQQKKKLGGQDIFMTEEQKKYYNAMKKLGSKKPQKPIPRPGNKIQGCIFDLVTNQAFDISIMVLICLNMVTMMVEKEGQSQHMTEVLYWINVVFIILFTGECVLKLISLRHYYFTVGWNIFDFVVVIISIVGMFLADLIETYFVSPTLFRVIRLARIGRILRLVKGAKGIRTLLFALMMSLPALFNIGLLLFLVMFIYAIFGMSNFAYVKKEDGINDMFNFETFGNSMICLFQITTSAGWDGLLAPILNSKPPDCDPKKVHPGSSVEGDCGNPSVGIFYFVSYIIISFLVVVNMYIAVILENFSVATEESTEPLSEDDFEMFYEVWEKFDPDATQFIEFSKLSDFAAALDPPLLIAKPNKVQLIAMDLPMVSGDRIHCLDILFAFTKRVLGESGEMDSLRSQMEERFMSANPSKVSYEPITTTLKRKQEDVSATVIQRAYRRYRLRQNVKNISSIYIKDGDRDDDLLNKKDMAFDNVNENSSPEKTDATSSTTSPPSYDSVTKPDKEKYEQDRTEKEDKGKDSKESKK
Outline: (§2)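 Cells dissociated with trypsin-EDTA are kept in serum-free medium and recorded by QPatch HT whole-cell clamp with a high-frequency, pathophysiological protocol. The open-inactivated test pulse depolarizes from about -70 mV. After 4 min of vehicle (0.1% DMSO), 0.3–10 µM is added cumulatively, 4 min per level. Percent inhibition of peak inward current uses the mean of the last three sweeps against vehicle. IC50 is fitted by a constrained 4-parameter logistic, mean ± SD of ≥3 experiments.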

[3] = biological target: T2, Sodium channel protein type 9 subunit alpha; assay: Modulation of human Nav1.7 in closed state assessed as inhibition of inward current after 4 mins by whole-cell electrophysiology; outline: as §1
[4] = biological target: T3, Sodium channel protein type 4 subunit alpha (Homo sapiens, UniProt P35499); assay: Modulation of human Nav1.4 in open-inactivated state assessed as inhibition of inward current after 4 mins by whole-cell electrophysiology; outline: as §2
T3 sequence (P35499 whole entry): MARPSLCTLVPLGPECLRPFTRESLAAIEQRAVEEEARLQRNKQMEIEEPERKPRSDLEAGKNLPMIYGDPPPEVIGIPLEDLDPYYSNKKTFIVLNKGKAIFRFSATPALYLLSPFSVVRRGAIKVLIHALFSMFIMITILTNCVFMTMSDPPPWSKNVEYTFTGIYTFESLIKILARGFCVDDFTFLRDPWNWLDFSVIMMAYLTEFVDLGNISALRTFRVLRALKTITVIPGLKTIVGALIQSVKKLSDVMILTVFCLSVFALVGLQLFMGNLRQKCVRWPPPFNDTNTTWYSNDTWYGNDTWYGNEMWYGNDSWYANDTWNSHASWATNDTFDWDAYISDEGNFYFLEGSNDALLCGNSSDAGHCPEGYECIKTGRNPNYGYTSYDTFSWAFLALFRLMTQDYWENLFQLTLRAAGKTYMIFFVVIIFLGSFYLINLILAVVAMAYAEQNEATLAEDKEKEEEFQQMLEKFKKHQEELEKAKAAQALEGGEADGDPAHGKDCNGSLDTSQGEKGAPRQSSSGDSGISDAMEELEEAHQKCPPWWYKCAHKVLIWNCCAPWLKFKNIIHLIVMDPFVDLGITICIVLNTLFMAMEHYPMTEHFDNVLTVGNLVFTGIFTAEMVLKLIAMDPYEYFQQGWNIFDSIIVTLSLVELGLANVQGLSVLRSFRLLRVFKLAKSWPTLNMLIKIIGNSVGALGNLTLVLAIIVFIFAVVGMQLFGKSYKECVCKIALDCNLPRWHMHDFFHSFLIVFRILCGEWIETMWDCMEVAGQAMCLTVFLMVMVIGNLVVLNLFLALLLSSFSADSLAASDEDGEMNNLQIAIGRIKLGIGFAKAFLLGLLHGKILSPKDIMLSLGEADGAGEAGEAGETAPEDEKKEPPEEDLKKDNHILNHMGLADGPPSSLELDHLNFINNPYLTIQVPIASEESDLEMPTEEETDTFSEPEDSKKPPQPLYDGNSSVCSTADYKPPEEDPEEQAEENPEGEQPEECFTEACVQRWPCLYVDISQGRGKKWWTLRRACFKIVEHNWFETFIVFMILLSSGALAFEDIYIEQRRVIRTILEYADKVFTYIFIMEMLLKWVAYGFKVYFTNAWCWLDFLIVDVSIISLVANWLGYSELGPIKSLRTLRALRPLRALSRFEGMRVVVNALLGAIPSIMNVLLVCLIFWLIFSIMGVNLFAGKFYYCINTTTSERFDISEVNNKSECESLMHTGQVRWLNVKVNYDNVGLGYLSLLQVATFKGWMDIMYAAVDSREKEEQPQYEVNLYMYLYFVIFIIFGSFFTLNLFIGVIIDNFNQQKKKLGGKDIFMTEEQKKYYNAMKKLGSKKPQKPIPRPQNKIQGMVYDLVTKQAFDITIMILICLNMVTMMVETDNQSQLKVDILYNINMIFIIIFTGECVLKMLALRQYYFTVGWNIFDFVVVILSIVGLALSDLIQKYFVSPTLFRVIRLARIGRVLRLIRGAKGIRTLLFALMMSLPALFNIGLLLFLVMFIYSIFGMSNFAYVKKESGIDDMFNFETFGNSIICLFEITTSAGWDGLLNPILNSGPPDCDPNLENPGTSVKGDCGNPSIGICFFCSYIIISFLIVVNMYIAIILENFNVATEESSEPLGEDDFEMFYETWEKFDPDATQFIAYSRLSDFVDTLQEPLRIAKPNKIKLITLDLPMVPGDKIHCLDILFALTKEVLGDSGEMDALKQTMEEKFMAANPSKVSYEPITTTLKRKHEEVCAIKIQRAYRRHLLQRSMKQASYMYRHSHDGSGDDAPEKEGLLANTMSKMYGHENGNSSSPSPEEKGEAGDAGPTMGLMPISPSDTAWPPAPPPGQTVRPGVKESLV

[5] = biological target: T1, Sodium channel protein type 3 subunit alpha; assay: Modulation of human Nav1.3 in open-inactivated state assessed as inhibition of inward current after 4 mins by whole-cell electrophysiology
[6] = biological target: T3, Sodium channel protein type 4 subunit alpha; assay: Modulation of human Nav1.4 in closed state assessed as inhibition of inward current after 4 mins by whole-cell electrophysiology; outline: as §1

Row | Compound | IC50 [1] [µM] | IC50 [2] [µM] | IC50 [3] [µM] | IC50 [4] [µM] | IC50 [5] [µM] | IC50 [6] [µM]
1 | Nc1nc(-c2cccc(NC(=O)c3c[nH]c4ccccc34)c2)c[nH]1 | > 30 | 26 | > 30 | 14 | 12 | > 30
2 | CNc1nc(-c2cccc(NC(=O)c3ccco3)c2)cn1C(=O)OC(C)(C)C | > 30 | 26 | > 30 | > 30 | > 30 | > 30
3 | CCN(CC)CC(=O)Nc1c(C)cccc1C [LIDOCAINE] |  |  |  | 2 | 10.5 | 
4 | CC(C)(C)OC(=O)n1cc(-c2cccc(NC(=O)c3cc[nH]c3)c2)nc1N | > 30 | > 30 | > 30 | > 30 | 23 | > 30
5 | CC(C)(C)OC(=O)n1cc(-c2ccc(NC(=O)c3ccco3)cc2)nc1N | > 30 | 22 | > 30 | > 30 | 27 | > 30
6 | Nc1nc(-c2ccc(NC(=O)[C@@H]3CCCN3)cc2)c[nH]1 | > 30 | > 30 | > 30 | > 30 | 13 | > 30
7 | CC(C)(C)OC(=O)n1cc(-c2ccc(NC(=O)[C@@H]3CCCN3)cc2)nc1N | > 30 | 19 | > 30 | > 30 | 25 | > 30
8 | Nc1nc(-c2ccc(NC(=O)c3cc4ccccc4[nH]3)cc2)c[nH]1 | > 30 | > 30 | > 30 | > 30 | > 30 | > 30
9 | CNc1nc(-c2cccc(NC(=O)c3cc4ccccc4[nH]3)c2)cn1C(=O)OC(C)(C)C | > 30 | > 30 | > 30 | > 30 | > 30 | > 30
10 | CC(C)(C)OC(=O)n1cc(-c2cccc(NC(=O)[C@H]3CCCN3)c2)nc1N | > 30 | 29 | > 30 | > 30 | > 30 | > 30
11 | CC(C)(C)OC(=O)n1cc(-c2cccc(NC(=O)c3cc4ccccc4[nH]3)c2)nc1N | > 30 | > 30 | > 30 | > 30 | 26 | > 30
12 | CC(C)(C)OC(=O)n1cc(-c2ccc(NC(=O)c3ccc[nH]3)cc2)nc1N | > 30 | > 30 | > 30 | > 30 | > 30 | > 30
13 | Nc1nc(-c2cccc(NC(=O)c3ccc[nH]3)c2)cn1C(=O)c1ccc[nH]1 | > 30 | 19 | > 30 | > 30 | 25 | > 30
14 | CC(C)(C)OC(=O)n1cc(-c2ccc(NC(=O)[C@H]3CCCN3)cc2)nc1N | > 30 | > 30 | > 30 | > 30 | > 30 | > 30
15 | CC(C)(C)OC(=O)n1cc(-c2ccc(NC(=O)c3cc4ccccc4[nH]3)cc2)nc1N | > 30 | > 30 | > 30 | 28 | 22 | > 30
16 | Nc1nc(-c2cccc(NC(=O)c3cc[nH]c3)c2)c[nH]1 | > 30 | > 30 | > 30 | 15 | 12 | > 30
17 | CC(C)(C)OC(=O)n1cc(-c2cccc(NC(=O)c3ccc[nH]3)c2)nc1N | > 30 | > 30 | > 30 | 25 | 25 | > 30
18 | CC(C)(C)OC(=O)n1cc(-c2cccc(NC(=O)c3c[nH]c4ccccc34)c2)nc1N | > 30 | > 30 | > 30 | 26 | 27 | > 30
19 | CNc1nc(-c2cccc(NC(=O)c3cc4ccccc4[nH]3)c2)c[nH]1 | > 30 | > 30 | > 30 | > 30 | > 30 | > 30
20 | Nc1nc(-c2ccc(NC(=O)c3ccc[nH]3)cc2)c[nH]1 | > 30 | 27 | > 30 | > 30 | > 30 | > 30
21 | Nc1nc(-c2cccc(NC(=O)c3ccc[nH]3)c2)c[nH]1 | > 30 | > 30 | > 30 | > 30 | > 30 | > 30
22 | Nc1nc(-c2cccc(NC(=O)c3cc4ccccc4[nH]3)c2)c[nH]1 | > 30 | > 30 | > 30 | > 30 | > 30 | > 30
